From ChEMBL document CHEMBL3286279, “The synthesis and biological evaluation of new DNA-directed alkylating agents, phenyl N-mustard-4-anilinoquinoline conjugates containing a urea linker” (Eur J Med Chem, 2014)
Activity calls are given as the source filed them. No cut-off for these calls is given here.

Experiments:
[1] = system: CCRF-CEM; experiment: Cytotoxicity against human CCRF-CEM cells after 72 hrs by AlamarBlue assay; type: functional, cell-based
Summary of the method: (§1)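 Growth inhibition read by alamarBlue. After reagent addition, plates were held 6 h at 37 °C and absorbance read at 570 and 600 nm. IC50 was derived from dose-response curves over 6 or 7 drug concentrations by the median-effect method. Values are mean and STDEV of three to six independent experiments.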

[2] = system: CCRF-CEM; experiment: Cytotoxicity against human vinblastine-resistant CCRF-CEM cells after 72 hrs by AlamarBlue assay; type: functional, cell-based; summary of the method: as §1
[3] = system: PC-3; experiment: Cytotoxicity against human PC3 cells after 72 hrs by AlamarBlue assay; type: functional, cell-based; conditions: PC-3, 72 h; summary of the method: as §1
[4] = Cytotoxicity against human H460 cells after 72 hrs by AlamarBlue assay; type: functional, cell-based; conditions: NCI-H460, 72 h; summary of the method: as §1
[5] = Cytotoxicity against human H1299 cells after 72 hrs by AlamarBlue assay; type: functional, cell-based; conditions: NCI-H1299, 72 h; summary of the method: as §1
[6] = system: HCT-116; experiment: Cytotoxicity against human HCT116 cells after 72 hrs by AlamarBlue assay; type: functional, cell-based; conditions: HCT-116, 72 h; summary of the method: as §1
[7] = system: CCRF-CEM; experiment: Ratio of IC50 for human vinblastine-resistant CCRF-CEM cells to IC50 for human CCRF-CEM cells; type: functional
Summary of the method: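 Ratio of alamarBlue IC50 values, determined in the CCRF-CEM/VBL vinblastine-resistant subline and in the parental CCRF-CEM line.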

[8] = Induction of DNA cross-linking activity in pEGFP-N1 DNA (unknown origin) at 20 uM after 2 hrs by alkaline agarose gel shift assay
Summary of the method: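 pEGFP-N1 plasmid DNA incubated with compound at 1, 10 or 20 µM in binding buffer (30 mM NaCl/10 mM sodium phosphate pH 7.4, 10 mM EDTA) for 2 h at 37 °C. DNA then linearized with BamHI for 6 h, ethanol-precipitated and run on alkaline agarose gel. Cross-linked double-stranded DNA was scored against single-stranded DNA. Melphalan (1 and 10 µM) was the positive control.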

[9] = system: NCI-H460; experiment: Induction of apoptosis in human H460 cells assessed as early apoptotic cells at 2 uM after 24 hrs using Annexin V/propidium iodide staining by flow cytometry (reference value: 2%); type: functional
[10] = system: NCI-H460; experiment: Induction of apoptosis in human H460 cells assessed as necrotic cells at 2 uM after 48 hrs using Annexin V/propidium iodide staining by flow cytometry (reference value: 0.6%); type: functional
[11] = system: NCI-H460; experiment: Induction of apoptosis in human H460 cells assessed as late apoptotic cells at 2 uM after 48 hrs using Annexin V/propidium iodide staining by flow cytometry (reference value: 7%); type: functional
[12] = system: NCI-H460; experiment: Induction of apoptosis in human H460 cells assessed as early apoptotic cells at 2 uM after 48 hrs using Annexin V/propidium iodide staining by flow cytometry (reference value: 2%); type: functional
[13] = system: NCI-H460; experiment: Induction of apoptosis in human H460 cells assessed as necrotic cells at 2 uM after 72 hrs using Annexin V/propidium iodide staining by flow cytometry (reference value: 0.6%); type: functional
[14] = system: NCI-H460; experiment: Induction of apoptosis in human H460 cells assessed as late apoptotic cells at 2 uM after 72 hrs using Annexin V/propidium iodide staining by flow cytometry (reference value: 7%); type: functional
[15] = system: NCI-H460; experiment: Induction of apoptosis in human H460 cells assessed as early apoptotic cells at 2 uM after 72 hrs using Annexin V/propidium iodide staining by flow cytometry (reference value: 2%); type: functional
[16] = Cell cycle arrest in human H460 cells assessed as accumulation at G2/M phase after 24 hrs using propidium iodide staining by flow cytometry; type: functional, cell-based; conditions: NCI-H460
Summary of the method: (§2)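 H460 cells exposed to 0.25, 0.5, 1 or 2 µM for 24 h, then stained with […] propidium iodide in PBS with 0.1 mg/mL RNase A and 1% Triton X-100. DNA content and phase distribution read by flow cytometry. Values are the mean of 3 independent experiments.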

[17] = Cell cycle arrest in human H460 cells assessed as accumulation at G1 phase after 24 hrs using propidium iodide staining by flow cytometry; type: functional, cell-based; conditions: NCI-H460; summary of the method: as §2
[18] = Cell cycle arrest in human H460 cells assessed as accumulation at sub-G1 phase at 2 uM after 24 hrs using propidium iodide staining by flow cytometry; type: functional, cell-based; conditions: NCI-H460; summary of the method: as §2
[19] = system: NCI-H460; experiment: Induction of apoptosis in human H460 cells assessed as necrotic cells at 2 uM after 24 hrs using Annexin V/propidium iodide staining by flow cytometry (reference value: 0.6%); type: functional
[20] = system: NCI-H460; experiment: Induction of apoptosis in human H460 cells assessed as late apoptotic cells at 2 uM after 24 hrs using Annexin V/propidium iodide staining by flow cytometry (reference value: 7%); type: functional

| Structure (SMILES) | IC50 [1] [µM] | IC50 [2] [µM] | IC50 [3] [µM] | IC50 [4] [µM] | IC50 [5] [µM] | IC50 [6] [µM] | Ratio IC50 [7] | Activity [8] | Activity [9] [%] | Activity [10] [%] | Activity [11] [%] | Activity [12] [%] | Activity [13] [%] | Activity [14] [%] | Activity [15] [%] | Activity [16] | Activity [17] | Activity [18] | Activity [19] [%] | Activity [20] [%] |
| --- | --- | --- | --- | --- | --- | --- | --- | --- | --- | --- | --- | --- | --- | --- | --- | --- | --- | --- | --- | --- |
| O=C(Nc1ccc(N(CCCl)CCCl)cc1)Nc1ccc2nc(-c3ccccc3)cc(Nc3ccc(F)c(Cl)c3)c2c1 | 2.72 | 7.07 | 8.86 | 7.81 | 5.39 | 3.58 | 2.59 | – | – | – | – | – | – | – | – | – | – | – | – | – |
| COc1cccc(Nc2cc(C)nc3ccc(NC(=O)Nc4ccc(N(CCCl)CCCl)cc4)cc23)c1 | 0.28 | 4.22 | 2.38 | 1.83 | 1.32 | 0.62 | 15.07 | Active | – | – | – | – | – | – | – | – | – | – | – | – |
| C#Cc1cccc(Nc2cc(C)nc3ccc(NC(=O)Nc4ccc(N(CCCl)CCCl)cc4)cc23)c1 | 0.47 | 4.49 | 1.17 | 0.7 | 1.13 | 0.59 | 9.55 | – | – | – | – | – | – | – | – | – | – | – | – | – |
| Cc1cc(Nc2ccccc2)c2cc(NC(=O)Nc3ccc(N(CCCl)CCCl)cc3)ccc2n1 | 0.44 | 11.5 | 1.49 | 1.37 | 1.73 | 0.83 | 26.15 | – | – | – | – | – | – | – | – | – | – | – | – | – |
| Cc1cccc(Nc2cc(-c3ccccc3)nc3ccc(NC(=O)Nc4ccc(N(CCCl)CCCl)cc4)cc23)c1 | 1.84 | 4.15 | 1.23 | 2.09 | 1.42 | 1.8 | 2.25 | – | – | – | – | – | – | – | – | – | – | – | – | – |
| CNc1cc(C)nc2ccc(NC(=O)Nc3ccc(N(CCCl)CCCl)cc3)cc12 | 0.39 | > 100 | 2.51 | 9.37 | 5.4 | 1.28 | >256 | – | – | – | – | – | – | – | – | – | – | – | – | – |
| COc1cc(Nc2cc(C)nc3ccc(NC(=O)Nc4ccc(N(CCCl)CCCl)cc4)cc23)cc(OC)c1OC | 0.8 | > 100 | 3.46 | 3.74 | 2.54 | 1.81 | >125 | – | – | – | – | – | – | – | – | – | – | – | – | – |
| Cc1cc(Nc2cccc(Br)c2)c2cc(NC(=O)Nc3ccc(N(CCCl)CCCl)cc3)ccc2n1 | 0.46 | 5.19 | 1.41 | 1.18 | 0.77 | 0.49 | 11.28 | – | 3.7 | 21.8 | 32.6 | 1.4 | 9.8 | 65.5 | 3.7 | Dose-dependent effect | Dose-dependent effect | Active | 4.3 | 16.7 |
| CC[C@]1(O)C[C@@H]2CN(CCc3c([nH]c4ccccc34)[C@@](C(=O)OC)(c3cc4c(cc3OC)N(C)[C@H]3[C@@](O)(C(=O)OC)[C@H](OC(C)=O)[C@]5(CC)C=CCN6CC[C@]43[C@@H]65)C2)C1 [VINBLASTINE] | 0.0029 | 0.87 | – | – | – | – | 300 | – | – | – | – | – | – | – | – | – | – | – | – | – |
| Cc1cc(Nc2cccc(C(F)(F)F)c2)c2cc(NC(=O)Nc3ccc(N(CCCl)CCCl)cc3)ccc2n1 | 0.59 | 5.96 | 1.42 | 0.85 | 1.48 | 0.62 | 10.1 | – | – | – | – | – | – | – | – | – | – | – | – | – |
| Cc1cc(Nc2ccc(F)cc2)c2cc(NC(=O)Nc3ccc(N(CCCl)CCCl)cc3)ccc2n1 | 0.42 | 11 | 7.16 | 1.01 | 2.37 | 1.06 | 26.19 | – | – | – | – | – | – | – | – | – | – | – | – | – |
| Cc1cc(Nc2cccc(F)c2)c2cc(NC(=O)Nc3ccc(N(CCCl)CCCl)cc3)ccc2n1 | 0.7 | 9.58 | 1.49 | 0.86 | 1.09 | 0.74 | 13.68 | – | – | – | – | – | – | – | – | – | – | – | – | – |
| Cc1cccc(Nc2cc(C)nc3ccc(NC(=O)Nc4ccc(N(CCCl)CCCl)cc4)cc23)c1 | 0.39 | 5.85 | 1.29 | 0.92 | 1.05 | 0.49 | 15 | Active | – | – | – | – | – | – | – | – | – | – | – | – |
| COc1cccc(Nc2cc(-c3ccccc3)nc3ccc(NC(=O)Nc4ccc(N(CCCl)CCCl)cc4)cc23)c1 | 0.79 | 2.71 | 2.21 | 1.89 | 2.13 | 1.35 | 3.43 | – | – | – | – | – | – | – | – | – | – | – | – | – |
| Cc1cc(Nc2ccc(F)c(Br)c2)c2cc(NC(=O)Nc3ccc(N(CCCl)CCCl)cc3)ccc2n1 | 0.4 | 10.2 | 1.32 | 0.82 | 1.28 | 0.63 | 25.45 | – | – | – | – | – | – | – | – | – | – | – | – | – |
| O=C(Nc1ccc(N(CCCl)CCCl)cc1)Nc1ccc2nc(-c3ccccc3)cc(Nc3cccc(Cl)c3)c2c1 | 2.07 | 4.55 | 2.13 | 2.26 | 2.35 | 3.69 | 2.19 | – | – | – | – | – | – | – | – | – | – | – | – | – |
| Cc1cc(Nc2cccc(Cl)c2)c2cc(NC(=O)Nc3ccc(N(CCCl)CCCl)cc3)ccc2n1 | 0.59 | 7.56 | 1.27 | 1.03 | 0.88 | 0.56 | 12.81 | – | – | – | – | – | – | – | – | – | – | – | – | – |
| Cc1cc(Nc2ccc(Br)cc2)c2cc(NC(=O)Nc3ccc(N(CCCl)CCCl)cc3)ccc2n1 | 0.52 | 9.53 | 1.75 | 0.91 | 1.35 | 0.8 | 18.33 | – | – | – | – | – | – | – | – | – | – | – | – | – |
| Cc1cc(Nc2ccc(Cl)cc2)c2cc(NC(=O)Nc3ccc(N(CCCl)CCCl)cc3)ccc2n1 | 0.73 | 8.18 | 1.36 | 0.84 | 1.31 | 0.77 | 11.21 | – | – | – | – | – | – | – | – | – | – | – | – | – |
| Cc1cc(Nc2ccc(F)c(Cl)c2)c2cc(NC(=O)Nc3ccc(N(CCCl)CCCl)cc3)ccc2n1 | 0.54 | 9.83 | 1.78 | 1.4 | 1.07 | 0.83 | 18.2 | – | – | – | – | – | – | – | – | – | – | – | – | – |
